Data as given in ChEMBL document CHEMBL2177069, “Novel peptidomimetic compounds containing redox active chalcogens and quinones as potential anticancer agents” (Eur J Med Chem, 2012).
pIC50: −log10 of the molar value. The source made the active and inactive calls. The calls are words filed in the database; no cut-off is given here.

Assays:
NCI/ADR-RES = assay: Cytotoxicity against human NCI/ADR-RES cells; format: functional
SK-MEL-28 = assay: Cytotoxicity against human SK-MEL-28 cells; format: functional
PtK2 [1] = assay: Induction of oxidative stress in potoroo PtK2 cells assessed as change in microtubular network after 24 hrs by immunofluorescence microscopic analysis; format: functional, cell-based; conditions: Potorous tridactylus
How it was run: (§1)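 PtK2 cells were grown on coverslips and treated once semi-confluent, for 24 h. Cells were fixed with 3.7% paraformaldehyde followed by 0.1% Triton X-100, or with cold methanol/acetone 50:50. Primary and secondary antibodies were applied for 45 min each: anti-GRP94 for ER, anti-α-tubulin. Actin was stained with phalloidin and nuclei with DAPI. Imaging was by fluorescence microscopy with a CCD camera.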

HCT-15 = assay: Cytotoxicity against human HCT15 cells; format: functional
PtK2 [2] = assay: Induction of oxidative stress in potoroo PtK2 cells assessed as change in cell morphology after 24 hrs by immunofluorescence microscopic analysis; format: functional, cell-based; conditions: Potorous tridactylus; how it was run: as §1
OVCAR-3 = assay: Cytotoxicity against human OVCAR3 cells; format: functional
NCI-H23 = assay: Cytotoxicity against human NCI-H23 cells; format: functional
A498 = assay: Cytotoxicity against human A498 cells after 24 hrs by MTT assay; format: functional, cell-based; conditions: A498, 24 h
How it was run: (§2)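 MTT assay. Cells were seeded at 50,000 cells/mL in medium with 10% fetal calf serum and grown for two days at 37 °C, 10% CO2. Serial dilutions of compound were then added for 24 h. MTT was added (final 0.5 mg/mL) for 2 h, and the formazan was pelleted, washed, dissolved in isopropanol with 0.4% HCl and read at 590 nm. IC50 is the concentration giving 50% of untreated-control absorbance, taken from dose-response curves; mean of two parallel experiments.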

SK-OV-3 = assay: Cytotoxicity against human SKOV3 cells; format: functional
MDA-MB-231 = assay: Cytotoxicity against human MDA-MB-231 cells; format: functional
SN12C = assay: Cytotoxicity against human SN12C cells; format: functional
Saccharomyces cerevisiae [3] = assay: Growth inhibition of GSH2-deficient Saccharomyces cerevisiae YOL049W mutant at 20 ug/disc after 24 to 48 hrs by agar diffusion assay; format: functional; conditions: read-out: DIZ
How it was run: (§3)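 S. cerevisiae deletion mutants or wild type grown on YPD, seeded into liquid agar medium at an optical density of 0.1. 6 mm paper discs soaked with methanolic compound solution were placed on the plates and incubated at 30 °C. Growth was checked after 1 and 2 days, and the inhibition zone diameter was recorded in mm.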

K562 = assay: Cytotoxicity against human K562 cells; format: functional
Saccharomyces cerevisiae [4] = assay: Growth inhibition of PST2-deficient Saccharomyces cerevisiae YDR032C mutant at 20 ug/disc 24 to 48 hrs by agar diffusion assay; format: functional; conditions: read-out: DIZ; how it was run: as §3
NCI-H460 = assay: Cytotoxicity against human NCI-H460 cells; format: functional
Saccharomyces cerevisiae [5] = assay: Growth inhibition of SOD1-deficient Saccharomyces cerevisiae YJR104C mutant at 20 ug/disc after 24 to 48 hrs by agar diffusion assay; format: functional; conditions: read-out: DIZ; how it was run: as §3
UACC-257 = assay: Cytotoxicity against human UACC257 cells; format: functional
SF-268 = assay: Cytotoxicity against human SF268 cells; format: functional
Hs-578T = assay: Cytotoxicity against human Hs578T cells; format: functional
PC-3 = assay: Cytotoxicity against human PC3 cells; format: functional
A549 = assay: Cytotoxicity against human A549 cells; format: functional
IGROV-1 = assay: Cytotoxicity against human IGROV1 cells; format: functional
LOX IMVI = assay: Cytotoxicity against human LOXIMVI cells; format: functional
OVCAR-4 = assay: Cytotoxicity against human OVCAR4 cells; format: functional
MCF7 [6] = assay: Cytotoxicity against human MCF7 cells; format: functional
PtK2 [7] = assay: Induction of oxidative stress in potoroo PtK2 cells assessed as reduction in cell adhesion after 24 hrs by immunofluorescence microscopic analysis; format: functional, cell-based; conditions: Potorous tridactylus; how it was run: as §1
OVCAR-5 = assay: Cytotoxicity against human OVCAR5 cells; format: functional
PtK2 [8] = assay: Induction of oxidative stress in potoroo PtK2 cells assessed as reduction in actin stress fibres after 24 hrs by immunofluorescence microscopic analysis; format: functional, cell-based; conditions: Potorous tridactylus; how it was run: as §1
U-251 = assay: Cytotoxicity against human U251 cells; format: functional
MOLT-4 = assay: Cytotoxicity against human MOLT4 cells; format: functional
Saccharomyces cerevisiae [9] = assay: Growth inhibition of SOD2-deficient Saccharomyces cerevisiae YHR008C mutant at 20 ug/disc 24 to 48 hrs by agar diffusion assay; format: functional; conditions: read-out: DIZ; how it was run: as §3
CCRF-CEM = assay: Cytotoxicity against human CCRF-CEM cells; format: functional
EKVX = assay: Cytotoxicity against human EKVX cells; format: functional
HOP-62 = assay: Cytotoxicity against human HOP62 cells; format: functional
MCF7 [10] = assay: Cytotoxicity against human MCF7 cells after 24 hrs by MTT assay; format: functional, cell-based; conditions: MCF7, 24 h; how it was run: as §2
HL-60 = assay: Cytotoxicity against human HL60 cells; format: functional
COLO 205 = assay: Cytotoxicity against human COLO205 cells; format: functional
Saccharomyces cerevisiae [11] = assay: Growth inhibition of COX17-deficient Saccharomyces cerevisiae YLL009C mutant at 20 ug/disc after 24 to 48 hrs by agar diffusion assay; format: functional; conditions: read-out: DIZ; how it was run: as §3
Saccharomyces cerevisiae [12] = assay: Growth inhibition of GTT2-deficient Saccharomyces cerevisiae YLL060C mutant at 20 ug/disc after 24 to 48 hrs by agar diffusion assay; format: functional; conditions: read-out: DIZ; how it was run: as §3

CC1=C([Se]CC(OC(=O)[C@@H](CO)NC(=O)OC(C)(C)C)C(=O)NC(C)(C)C)C(=O)c2ccccc2C1=O (some centres undefined)
GI50 (NCI/ADR-RES): 1.62 µM | TGI (NCI/ADR-RES; read-out: pTGI (converted)): 3.09 µM | GI50 (SK-MEL-28): 2.04 µM | LC50 (SK-MEL-28): 6.17 µM | TGI (SK-MEL-28; read-out: pTGI (converted)): 3.55 µM | Activity (PtK2 [1]): inactive | GI50 (HCT-15): 2 µM | LC50 (HCT-15): 7.94 µM | TGI (HCT-15; read-out: pTGI (converted)): 3.98 µM | Activity (PtK2 [2]): Active | GI50 (OVCAR-3): 1.78 µM | LC50 (OVCAR-3): 5.62 µM | TGI (OVCAR-3; read-out: pTGI (converted)): 3.16 µM | GI50 (NCI-H23): 1.48 µM | LC50 (NCI-H23): 6.92 µM | TGI (NCI-H23; read-out: pTGI (converted)): 3.24 µM | pIC50 (A498): 5.30 | GI50 (SK-OV-3): 1.26 µM | LC50 (SK-OV-3): 5.13 µM | TGI (SK-OV-3; read-out: pTGI (converted)): 2.57 µM | GI50 (MDA-MB-231): 1.62 µM | LC50 (MDA-MB-231): 6.03 µM | TGI (MDA-MB-231; read-out: pTGI (converted)): 3.16 µM | GI50 (SN12C): 1.86 µM | LC50 (SN12C): 6.31 µM | TGI (SN12C; read-out: pTGI (converted)): 3.39 µM | zone of inhibition at 20 µg/disc (Saccharomyces cerevisiae [3]): 18 mm | GI50 (K562): 1.35 µM | LC50 (K562): > 100 µM | zone of inhibition at 20 µg/disc (Saccharomyces cerevisiae [4]): 11 mm | GI50 (NCI-H460): 0.457 µM | LC50 (NCI-H460): 7.41 µM | TGI (NCI-H460; read-out: pTGI (converted)): 1.78 µM | zone of inhibition at 20 µg/disc (Saccharomyces cerevisiae [5]): 22 mm | GI50 (UACC-257): 1.74 µM | LC50 (UACC-257): 6.03 µM | TGI (UACC-257; read-out: pTGI (converted)): 3.24 µM | GI50 (SF-268): 1.91 µM | LC50 (SF-268): 5.89 µM | TGI (SF-268; read-out: pTGI (converted)): 3.31 µM | GI50 (Hs-578T): 2.82 µM | LC50 (Hs-578T): > 100 µM | GI50 (PC-3): 1.35 µM | LC50 (PC-3): 6.03 µM | TGI (PC-3; read-out: pTGI (converted)): 2.82 µM | GI50 (A549): 1.82 µM | LC50 (A549): 89.1 µM | TGI (A549; read-out: pTGI (converted)): 9.33 µM | GI50 (IGROV-1): 1.66 µM | LC50 (concentration killing 50% of cells) (IGROV-1): 6.46 µM | TGI (IGROV-1; read-out: pTGI (converted)): 3.24 µM | GI50 (LOX IMVI): 1.58 µM | LC50 (LOX IMVI): 5.75 µM | TGI (LOX IMVI; read-out: pTGI (converted)): 3.02 µM | GI50 (OVCAR-4): 1.23 µM | LC50 (OVCAR-4): 5.01 µM | TGI (OVCAR-4; read-out: pTGI (converted)): 2.51 µM | GI50 (MCF7 [6]): 1.74 µM | LC50 (MCF7 [6]): 8.91 µM | TGI (MCF7 [6]; read-out: pTGI (converted)): 3.98 µM | Activity (PtK2 [7]): Active | GI50 (OVCAR-5): 2.09 µM | LC50 (OVCAR-5): 6.61 µM | TGI (OVCAR-5; read-out: pTGI (converted)): 3.72 µM | Activity (PtK2 [8]): Active | GI50 (U-251): 0.977 µM | LC50 (U-251): 6.61 µM | TGI (U-251; read-out: pTGI (converted)): 2.57 µM | GI50 (MOLT-4): 0.447 µM | LC50 (MOLT-4): > 100 µM | zone of inhibition at 20 µg/disc (Saccharomyces cerevisiae [9]): 19 mm | GI50 (CCRF-CEM): 0.525 µM | LC50 (CCRF-CEM): > 100 µM | TGI (CCRF-CEM; read-out: pTGI): > 100 µM | GI50 (EKVX): 1.78 µM | LC50 (EKVX): 7.76 µM | TGI (EKVX; read-out: pTGI (converted)): 3.72 µM | GI50 (HOP-62): 0.525 µM | LC50 (HOP-62): 4.37 µM | TGI (HOP-62; read-out: pTGI (converted)): 1.86 µM | pIC50 (MCF7 [10]): 5.52 | GI50 (HL-60): 0.871 µM | LC50 (HL-60): > 100 µM | TGI (HL-60; read-out: pTGI (converted)): 3.8 µM | GI50 (COLO 205): 1.82 µM | CC50 (COLO 205; read-out: pLC50 (the source's name) (converted)): 6.03 µM | TGI (COLO 205; read-out: pTGI (converted)): 3.31 µM | zone of inhibition at 20 µg/disc (Saccharomyces cerevisiae [11]): 13 mm | zone of inhibition at 20 µg/disc (Saccharomyces cerevisiae [12]): 21 mm
